SMILES strings stand for the structures.

Here are results for 6 molecules from ChEMBL document CHEMBL3739286, “Betulinic acid derived hydroxamates and betulin derived carbamates are interesting scaffolds for the synthesis of novel cytotoxic compounds” (Eur J Med Chem, 2015).

In the first test the test system is A2780. Briefly: Cytotoxicity against human A2780 cells after 96 hrs by SRB assay. The class given is functional, cell-based. The following applies: Homo sapiens, A2780, 96 h; read-out: EC50. The procedure, abridged:
(§1)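 Photometric sulforhodamine B read-out of antiproliferative effect after 96 h of continuous treatment; EC₅₀ values in µM, averaged from three independent experiments each run in triplicate; the assay cut-off is EC₅₀ > 30 µM. Human tumour lines are tested alongside nonmalignant mouse NIH 3T3 fibroblasts.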
For orientation: EC50 means the concentration that produces a half-maximal response. As for `C=C(C)[C@@H]1CC[C@]2(COC(=O)NCCCC)CC[C@]3(C)[C@H](CC[C@@H]4[C@@]5(C)CC[C@H](O)C(C)(C)[C@@H]5CC[C@]43C)[C@@H]12`, the EC50 was 7 µM.

Take `C=C(C)[C@@H]1CC[C@]2(COC(=O)Nc3ccccc3)CC[C@]3(C)[C@H](CC[C@@H]4[C@@]5(C)CC[C@H](O)C(C)(C)[C@@H]5CC[C@]43C)[C@@H]12`: the EC50 came to 7.2 µM.

As for `C=C(C)[C@@H]1CC[C@]2(C(=O)N(C)OC)CC[C@]3(C)[C@H](CC[C@@H]4[C@@]5(C)CCC(=O)C(C)(C)[C@@H]5CC[C@]43C)[C@@H]12`, the EC50 was 20.7 µM.

Take `C=C(C)[C@@H]1CC[C@]2(C(=O)N(C)OC)CC[C@]3(C)[C@H](CC[C@@H]4[C@@]5(C)CC[C@H](OC(C)=O)C(C)(C)[C@@H]5CC[C@]43C)[C@@H]12`: the EC50 amounted to 19.3 µM.

With `C=CCONC(=O)[C@]12CC[C@@H](C(=C)C)[C@@H]1[C@H]1CC[C@@H]3[C@@]4(C)CC[C@H](O)C(C)(C)[C@@H]4CC[C@@]3(C)[C@]1(C)CC2`, the EC50 stood at 7.3 µM.

On to `C=CCONC(=O)[C@]12CC[C@@H](C(=C)C)[C@@H]1[C@H]1CC[C@@H]3[C@@]4(C)CCC(=O)C(C)(C)[C@@H]4CC[C@@]3(C)[C@]1(C)CC2`, for which the EC50 came out at 19.7 µM.

The next test concerns A549. Briefly: Cytotoxicity against human A549 cells after 96 hrs by SRB assay. The class given is functional, cell-based. The following applies: Homo sapiens, A549, 96 h; read-out: EC50. In a few lines:
as §1
Turning to `C=C(C)[C@@H]1CC[C@]2(COC(=O)NCCCC)CC[C@]3(C)[C@H](CC[C@@H]4[C@@]5(C)CC[C@H](O)C(C)(C)[C@@H]5CC[C@]43C)[C@@H]12`, the EC50 was 8.6 µM.

With `C=C(C)[C@@H]1CC[C@]2(COC(=O)Nc3ccccc3)CC[C@]3(C)[C@H](CC[C@@H]4[C@@]5(C)CC[C@H](O)C(C)(C)[C@@H]5CC[C@]43C)[C@@H]12`, the EC50 is greater than 30 µM.

As for `C=C(C)[C@@H]1CC[C@]2(C(=O)N(C)OC)CC[C@]3(C)[C@H](CC[C@@H]4[C@@]5(C)CCC(=O)C(C)(C)[C@@H]5CC[C@]43C)[C@@H]12`, the EC50 was 14.5 µM.

On to `C=C(C)[C@@H]1CC[C@]2(C(=O)N(C)OC)CC[C@]3(C)[C@H](CC[C@@H]4[C@@]5(C)CC[C@H](OC(C)=O)C(C)(C)[C@@H]5CC[C@]43C)[C@@H]12`, for which the EC50 stood at 20.1 µM.

In the case of `C=CCONC(=O)[C@]12CC[C@@H](C(=C)C)[C@@H]1[C@H]1CC[C@@H]3[C@@]4(C)CC[C@H](O)C(C)(C)[C@@H]4CC[C@@]3(C)[C@]1(C)CC2`, the EC50 turned out to be 4.1 µM.

Turning to `C=CCONC(=O)[C@]12CC[C@@H](C(=C)C)[C@@H]1[C@H]1CC[C@@H]3[C@@]4(C)CCC(=O)C(C)(C)[C@@H]4CC[C@@]3(C)[C@]1(C)CC2`, the EC50 was 25 µM.

For the next test, the system named is HT-29. Briefly: Cytotoxicity against human HT-29 cells after 96 hrs by SRB assay. The class given is functional, cell-based. The following applies: HT-29, 96 h. The procedure, abridged: as §1
(In general: Sulforhodamine B stains cellular protein and so reports cell mass.)
Consider `C=C(C)[C@@H]1CC[C@]2(COC(=O)NCCCC)CC[C@]3(C)[C@H](CC[C@@H]4[C@@]5(C)CC[C@H](O)C(C)(C)[C@@H]5CC[C@]43C)[C@@H]12`, for which the EC50 amounted to 7.5 µM.

Regarding `C=C(C)[C@@H]1CC[C@]2(COC(=O)Nc3ccccc3)CC[C@]3(C)[C@H](CC[C@@H]4[C@@]5(C)CC[C@H](O)C(C)(C)[C@@H]5CC[C@]43C)[C@@H]12`, the EC50 was 16.3 µM.

System in a further test: not listed separately
Briefly: Cytotoxicity against human 518A2 cells after 96 hrs by SRB assay. The class given is functional, cell-based. The following applies: Homo sapiens, 518A2, 96 h; read-out: EC50. The procedure, abridged: as §1
As for `C=C(C)[C@@H]1CC[C@]2(COC(=O)NCCCC)CC[C@]3(C)[C@H](CC[C@@H]4[C@@]5(C)CC[C@H](O)C(C)(C)[C@@H]5CC[C@]43C)[C@@H]12`, the EC50 stood at 8 µM.

With `C=C(C)[C@@H]1CC[C@]2(COC(=O)Nc3ccccc3)CC[C@]3(C)[C@H](CC[C@@H]4[C@@]5(C)CC[C@H](O)C(C)(C)[C@@H]5CC[C@]43C)[C@@H]12`, the EC50 came out at 23.9 µM.

As to `C=C(C)[C@@H]1CC[C@]2(C(=O)N(C)OC)CC[C@]3(C)[C@H](CC[C@@H]4[C@@]5(C)CCC(=O)C(C)(C)[C@@H]5CC[C@]43C)[C@@H]12`, the EC50 is greater than 30 µM.

In the case of `C=C(C)[C@@H]1CC[C@]2(C(=O)N(C)OC)CC[C@]3(C)[C@H](CC[C@@H]4[C@@]5(C)CC[C@H](OC(C)=O)C(C)(C)[C@@H]5CC[C@]43C)[C@@H]12`, the EC50 was 17.5 µM.

As for `C=CCONC(=O)[C@]12CC[C@@H](C(=C)C)[C@@H]1[C@H]1CC[C@@H]3[C@@]4(C)CC[C@H](O)C(C)(C)[C@@H]4CC[C@@]3(C)[C@]1(C)CC2`, the EC50 stood at 6.7 µM.

Take `C=CCONC(=O)[C@]12CC[C@@H](C(=C)C)[C@@H]1[C@H]1CC[C@@H]3[C@@]4(C)CCC(=O)C(C)(C)[C@@H]4CC[C@@]3(C)[C@]1(C)CC2`: the EC50 was 22.4 µM.

Another test deals with HeLa. Briefly: Cytotoxicity against human HeLa cells after 96 hrs by SRB assay. The class given is functional, cell-based.
Details: not given
In a few lines: as §1
Molecule `C=C(C)[C@@H]1CC[C@]2(COC(=O)NCCCC)CC[C@]3(C)[C@H](CC[C@@H]4[C@@]5(C)CC[C@H](O)C(C)(C)[C@@H]5CC[C@]43C)[C@@H]12` came in with an EC50 of 10.1 µM.

`C=C(C)[C@@H]1CC[C@]2(COC(=O)Nc3ccccc3)CC[C@]3(C)[C@H](CC[C@@H]4[C@@]5(C)CC[C@H](O)C(C)(C)[C@@H]5CC[C@]43C)[C@@H]12` gave an EC50 of 11.5 µM.

A further test concerns MCF7. Briefly: Cytotoxicity against human MCF7 cells after 96 hrs by SRB assay. The class given is functional, cell-based. To be noted: Homo sapiens, MCF7, 96 h; read-out: EC50. In a few lines:
as §1
For the molecule `C=C(C)[C@@H]1CC[C@]2(COC(=O)NCCCC)CC[C@]3(C)[C@H](CC[C@@H]4[C@@]5(C)CC[C@H](O)C(C)(C)[C@@H]5CC[C@]43C)[C@@H]12`, the EC50 came out at 12.5 µM.

Regarding `C=C(C)[C@@H]1CC[C@]2(COC(=O)Nc3ccccc3)CC[C@]3(C)[C@H](CC[C@@H]4[C@@]5(C)CC[C@H](O)C(C)(C)[C@@H]5CC[C@]43C)[C@@H]12`, the EC50 turned out to be 24.6 µM.

As to `C=C(C)[C@@H]1CC[C@]2(C(=O)N(C)OC)CC[C@]3(C)[C@H](CC[C@@H]4[C@@]5(C)CCC(=O)C(C)(C)[C@@H]5CC[C@]43C)[C@@H]12`, the EC50 came out at 18.7 µM.

Turning to `C=C(C)[C@@H]1CC[C@]2(C(=O)N(C)OC)CC[C@]3(C)[C@H](CC[C@@H]4[C@@]5(C)CC[C@H](OC(C)=O)C(C)(C)[C@@H]5CC[C@]43C)[C@@H]12`, the EC50 was determined as 16.4 µM.

With `C=CCONC(=O)[C@]12CC[C@@H](C(=C)C)[C@@H]1[C@H]1CC[C@@H]3[C@@]4(C)CC[C@H](O)C(C)(C)[C@@H]4CC[C@@]3(C)[C@]1(C)CC2`, the EC50 was 8.6 µM.

Turning to `C=CCONC(=O)[C@]12CC[C@@H](C(=C)C)[C@@H]1[C@H]1CC[C@@H]3[C@@]4(C)CCC(=O)C(C)(C)[C@@H]4CC[C@@]3(C)[C@]1(C)CC2`, the EC50 was 18.4 µM.

System in the next test: not listed separately
Briefly: Cytotoxicity against mouse NIH/3T3 cells after 96 hrs by SRB assay. The class given is cell-based, NIH3T3. The following applies: Mus musculus, NIH3T3, 96 h; read-out: EC50. In a few lines:
as §1
For the molecule `C=C(C)[C@@H]1CC[C@]2(COC(=O)NCCCC)CC[C@]3(C)[C@H](CC[C@@H]4[C@@]5(C)CC[C@H](O)C(C)(C)[C@@H]5CC[C@]43C)[C@@H]12`, the EC50 amounted to 5.7 µM.

For the molecule `C=C(C)[C@@H]1CC[C@]2(COC(=O)Nc3ccccc3)CC[C@]3(C)[C@H](CC[C@@H]4[C@@]5(C)CC[C@H](O)C(C)(C)[C@@H]5CC[C@]43C)[C@@H]12`, the EC50 amounted to 14.3 µM.

Regarding `C=C(C)[C@@H]1CC[C@]2(C(=O)N(C)OC)CC[C@]3(C)[C@H](CC[C@@H]4[C@@]5(C)CCC(=O)C(C)(C)[C@@H]5CC[C@]43C)[C@@H]12`, the EC50 stood at 26.7 µM.

For the molecule `C=C(C)[C@@H]1CC[C@]2(C(=O)N(C)OC)CC[C@]3(C)[C@H](CC[C@@H]4[C@@]5(C)CC[C@H](OC(C)=O)C(C)(C)[C@@H]5CC[C@]43C)[C@@H]12`, the EC50 was determined as 17.4 µM.

As to `C=CCONC(=O)[C@]12CC[C@@H](C(=C)C)[C@@H]1[C@H]1CC[C@@H]3[C@@]4(C)CC[C@H](O)C(C)(C)[C@@H]4CC[C@@]3(C)[C@]1(C)CC2`, the EC50 was found to be 6.1 µM.

Consider `C=CCONC(=O)[C@]12CC[C@@H](C(=C)C)[C@@H]1[C@H]1CC[C@@H]3[C@@]4(C)CCC(=O)C(C)(C)[C@@H]4CC[C@@]3(C)[C@]1(C)CC2`, for which the EC50 was 19.7 µM.
